Experimental data taken from ChEMBL document CHEMBL1687750, “Nonclinical pharmacokinetics of oseltamivir and oseltamivir carboxylate in the central nervous system” (Antimicrob Agents Chemother, 2009).

Legend:
[1] = Cmax in non-perfused Sprague-Dawley rat brain at 30 mg/kg, iv after 0.25 hrs; format: ADME, organism-based; design: dose 30 mg/kg, route intravenous
In short: (§1)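 Nonfasted adult rats received 30 mg/kg in aqueous 0.9% NaCl (pH 4.0) by slow tail-vein injection over 20–30 s. Groups were sampled at 5 min and 0.25, 0.5, 1, 2, 4 and 8 h, with 4–5 rats per time point, under terminal isoflurane. Blood was taken by heart puncture and CSF from the cisterna magna. Brains were homogenized either unperfused or after transcardial saline perfusion. Samples were assayed by LC-MS/MS, and pooled composite data were analyzed noncompartmentally.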

Brain [2] = assay: AUC (0 to 8 hrs) after iv dose in non-perfused Sprague-Dawley rat brain assessed as active metabolite oseltamivir carboxylate level at 30 mg/kg; details: in vivo
[3] = Cmax ratio in cerebrospinal fluid to plasma in perfused Sprague-Dawley rat at 30 mg/kg, iv; format: ADME, organism-based, CSF/Plasma; design: dose 30 mg/kg, route intravenous; details: cerebrospinal fluid and plasma; in short: as §1
[4] = AUC ratio in brain to plasma in non-perfused Sprague-Dawley rat at 30 mg/kg, iv; format: ADME, organism-based; design: dose 30 mg/kg, route intravenous; details: brain and plasma, read-out: Ratio AUC; in short: as §1
[5] = Cmax in perfused Sprague-Dawley rat brain at 30 mg/kg, iv after 0.25 hrs; format: ADME, organism-based; design: dose 30 mg/kg, route intravenous; in short: as §1
Brain [6] = assay: Cmax in non-perfused Sprague-Dawley rat brain assessed as active metabolite oseltamivir carboxylate level at 30 mg/kg, iv; format: ADME, organism-based; design: dose 30 mg/kg, route intravenous; details: in vivo; in short: as §1
Cerebrospinal fluid = assay: Cmax in non-perfused Sprague-Dawley rat cerebrospinal fluid assessed as active metabolite oseltamivir carboxylate level at 30 mg/kg, iv; format: ADME, organism-based; design: dose 30 mg/kg, route intravenous; details: in vivo, BLD = below limit of detection; in short: as §1
[7] = AUC ratio in brain to plasma in perfused Sprague-Dawley rat at 30 mg/kg, iv; format: ADME, organism-based; design: dose 30 mg/kg, route intravenous; details: brain and plasma, read-out: Ratio AUC; in short: as §1
[8] = Prodrug conversion in 42 days old female rat liver S9 fractions assessed as oseltamivir carboxylate generation rate assessed per mg of protein per min; format: ADME, subcellular, S9 fraction
In short: (§2)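 Rat brain or liver S9 (9,000 × g supernatant; 1.0 mg protein) was incubated in triplicate with 10 µM 14C-oseltamivir (final) in 100 mM Tris-HCl pH 7.4 for 30 min at 37°C. Reactions were quenched with TCA-acetonitrile, and the fraction converted to OC was measured by radioflow HPLC with fractionation. Rate was calculated as (pmol/ml substrate × fraction hydrolyzed)/(mg protein/ml × time), minus the no-protein background.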

[9] = Prodrug conversion in human brain S9 fractions assessed as oseltamivir carboxylate generation rate assessed per mg of protein per min; format: ADME
In short: (§3)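 S9 from brain or liver (rat S9 made by homogenizing tissue in ~4 ml Tris-sucrose buffer per g, supernatant after 9,000 × g at 10°C; pooled human brain and liver S9 also used), protein by bicinchoninic acid assay. Oseltamivir: triplicate, 10 μM 14C-oseltamivir final, 1.0 mg S9 protein, 100 mM Tris-HCl pH 7.4, 30 min at 37°C, quenched with TCA-acetonitrile.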

[10] = Prodrug conversion assessed as oseltamivir carboxylate level in presence of Sf9 cell culture supernatant expressing human recombinant HCE1 after 30 mins; format: ADME; details: sf9, 0.5 h
In short: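 Culture supernatants from baculovirus-infected Sf9 cells (day 5–7; 1.0 mg/ml protein) were incubated in triplicate with 10 µM 14C-oseltamivir in 100 mM Tris-HCl at 37°C for 30 min. Reactions were quenched with TCA-acetonitrile, then analyzed by HPLC with fraction scintillation counting. Conversion was calculated as OC radioactivity over total radioactivity, corrected for no-enzyme hydrolysis. Wild-type virus and liver S9 served as controls.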

[11] = Prodrug conversion in 42 days old female rat brain S9 fractions assessed as conversion of oseltamivir to oseltamivir carboxylate; format: ADME, tissue-based; in short: as §2
[12] = Prodrug conversion in human brain S9 fractions assessed as conversion of oseltamivir to oseltamivir carboxylate; format: ADME; in short: as §3
[13] = Prodrug conversion in human liver S9 fractions assessed as paranitrophenol generation rate assessed per mg of protein per min; format: ADME, subcellular, S9 fraction
[14] = Prodrug conversion in commercial brain S9 fractions assessed as conversion of oseltamivir to oseltamivir carboxylate; format: ADME; in short: as §3
[15] = Prodrug conversion in 7 days old female rat liver S9 fractions assessed as oseltamivir carboxylate generation rate assessed per mg of protein per min; format: ADME, subcellular, S9 fraction; in short: as §3
Plasma = assay: AUC (0 to infinity) in non-perfused Sprague-Dawley rat plasma at 30 mg/kg; details: in vivo, iv
[16] = Prodrug conversion in 42 days old female rat liver S9 fractions assessed as conversion of oseltamivir to oseltamivir carboxylate; format: ADME, subcellular, S9 fraction; in short: as §2
[17] = Prodrug conversion in human liver S9 fractions assessed as oseltamivir carboxylate generation rate assessed per mg of protein per min; format: ADME, subcellular, S9 fraction; in short: as §3
[18] = target: ATP-dependent translocase ABCB1 (Homo sapiens, UniProt P08183); assay: Inhibition of human MDR1-mediated digoxin permeability expressed in pig LLC-PK1 cells; format: cell-based
ATP-dependent translocase ABCB1, sequence (P08183 whole entry): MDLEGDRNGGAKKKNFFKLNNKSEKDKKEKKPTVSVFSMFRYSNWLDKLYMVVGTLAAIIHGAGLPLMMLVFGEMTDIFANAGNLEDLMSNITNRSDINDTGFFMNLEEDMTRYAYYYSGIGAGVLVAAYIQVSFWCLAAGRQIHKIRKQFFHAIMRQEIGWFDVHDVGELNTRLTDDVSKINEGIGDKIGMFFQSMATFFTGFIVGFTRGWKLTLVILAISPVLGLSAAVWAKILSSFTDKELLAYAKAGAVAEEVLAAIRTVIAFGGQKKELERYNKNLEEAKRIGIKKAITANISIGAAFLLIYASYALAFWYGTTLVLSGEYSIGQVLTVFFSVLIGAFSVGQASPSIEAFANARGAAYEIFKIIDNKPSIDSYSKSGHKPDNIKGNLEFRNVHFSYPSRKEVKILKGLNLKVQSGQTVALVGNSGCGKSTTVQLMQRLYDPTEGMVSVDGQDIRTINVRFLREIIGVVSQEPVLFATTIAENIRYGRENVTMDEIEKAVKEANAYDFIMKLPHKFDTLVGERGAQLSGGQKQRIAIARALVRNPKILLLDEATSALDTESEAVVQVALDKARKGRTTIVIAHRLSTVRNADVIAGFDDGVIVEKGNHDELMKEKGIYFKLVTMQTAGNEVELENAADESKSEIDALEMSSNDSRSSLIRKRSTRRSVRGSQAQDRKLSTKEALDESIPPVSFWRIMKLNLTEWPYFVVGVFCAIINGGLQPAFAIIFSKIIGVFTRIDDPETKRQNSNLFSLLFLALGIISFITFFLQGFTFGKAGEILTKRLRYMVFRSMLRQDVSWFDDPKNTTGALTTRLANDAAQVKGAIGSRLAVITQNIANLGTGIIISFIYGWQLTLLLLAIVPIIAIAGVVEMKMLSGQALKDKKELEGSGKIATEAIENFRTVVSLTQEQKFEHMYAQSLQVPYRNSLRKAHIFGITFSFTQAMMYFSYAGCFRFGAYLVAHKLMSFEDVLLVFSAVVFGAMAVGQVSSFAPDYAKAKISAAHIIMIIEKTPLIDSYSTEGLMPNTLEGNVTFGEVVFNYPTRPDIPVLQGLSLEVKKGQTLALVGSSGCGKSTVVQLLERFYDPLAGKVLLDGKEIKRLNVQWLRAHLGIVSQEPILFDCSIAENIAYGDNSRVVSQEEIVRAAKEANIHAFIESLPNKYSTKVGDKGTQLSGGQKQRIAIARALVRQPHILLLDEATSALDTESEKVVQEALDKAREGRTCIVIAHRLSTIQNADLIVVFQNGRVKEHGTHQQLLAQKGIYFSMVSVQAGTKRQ
In short: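 P-gp-transfected LLC-PK1 monolayers were used, with labeled digoxin (10 nM) as substrate and unlabeled oseltamivir (0.1–10 mM) added to both donor and receiver sides. Transport was bidirectional at 37°C under 5% CO2, with the acceptor side sampled up to 3 h and counted by scintillation. Three inserts were used per condition, and IC50 was derived from inhibition of digoxin transport.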

[19] = Prodrug conversion in 7 days old male rat brain S9 fractions assessed as paranitrophenol generation rate assessed per mg of protein per min; format: ADME, tissue-based
[20] = Prodrug conversion in commercial liver S9 fractions assessed as conversion of oseltamivir to oseltamivir carboxylate; format: ADME, subcellular, Liver S9 fraction; in short: as §3
[21] = Clearance in Sprague-Dawley rat at 30 mg/kg, iv; format: ADME, organism-based; design: dose 30 mg/kg, route intravenous; details: in vivo; in short: as §1
[22] = Prodrug conversion in 42 days old male rat liver S9 fractions assessed as conversion of oseltamivir to oseltamivir carboxylate; format: ADME, subcellular, S9 fraction; in short: as §2
[23] = Prodrug conversion in commercial brain S9 fractions assessed as paranitrophenol generation rate assessed per mg of protein per min; format: ADME
[24] = AUC (0 to infinity) ratio in brain to plasma in non-perfused Sprague-Dawley rat at 30 mg/kg, iv; format: ADME, organism-based; design: dose 30 mg/kg, route intravenous; details: brain and plasma, read-out: Ratio AUC; in short: as §1
[25] = Prodrug conversion in 7 days old female rat brain S9 fractions assessed as paranitrophenol generation rate assessed per mg of protein per min; format: ADME, tissue-based
[26] = Prodrug conversion in commercial brain S9 fractions assessed as oseltamivir carboxylate generation rate assessed per mg of protein per min; format: ADME; in short: as §3
[27] = Prodrug conversion in 7 days old male rat brain S9 fractions assessed as conversion of oseltamivir to oseltamivir carboxylate; format: ADME, tissue-based; in short: as §3
[28] = Prodrug conversion in 42 days old male rat brain S9 fractions assessed as oseltamivir carboxylate generation rate assessed per mg of protein per min; format: ADME, tissue-based; in short: as §2
[29] = Prodrug conversion in 42 days old female rat liver S9 fractions assessed as paranitrophenol generation rate assessed per mg of protein per min; format: ADME, subcellular, S9 fraction
In short: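 Control esterase activity was measured by incubating 100 µM p-nitrophenyl acetate (final) with 0.05 mg rat brain or liver S9 protein in 1.5 ml Tris-HCl pH 7.4 for 1 min at 37°C. Reactions were quenched with acetonitrile, and product was quantified by HPLC-UV against external standards. The no-protein blank rate was subtracted, and rate was expressed per mg protein per min.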

[30] = Prodrug conversion in 7 days old male rat brain S9 fractions assessed as oseltamivir carboxylate generation rate assessed per mg of protein per min; format: ADME, tissue-based; in short: as §3
[31] = Prodrug conversion in 7 days old male rat liver S9 fractions assessed as conversion of oseltamivir to oseltamivir carboxylate; format: ADME, subcellular, S9 fraction; in short: as §3

In the case of `CCC(CC)O[C@@H]1C=C(C(=O)O)C[C@H](N)[C@H]1NC(C)=O` [OSELTAMIVIR CARBOXYLATE], the Cmax [1] is reported as 164 ng/g, the AUC (Brain [2]) is reported as 145 and the Kp [3] is reported as 0.003. It also gave a Kp [4] of 0.01, a Cmax [5] of 75.5 ng/g and a Cmax (Brain [6]) of 164 ng/g. For the same molecule, the Cmax (Cerebrospinal fluid) was “BLD” and the Kp [7] was under 0.004.

In the case of `CCOC(=O)C1=C[C@@H](OC(CC)CC)[C@H](NC(C)=O)[C@@H](N)C1` [OSELTAMIVIR], the Activity [8] is reported as 1.37 pmol/s, the Activity [9] is reported as 0.39 pmol/s and the Activity ([9]; BLD = below limit of detection) is reported as “BLD”. The Activity [10] was “Active”, the Activity [11] was 0.18% and the Activity [12] was 0.12%. For the same molecule, the Activity ([12]; BLD = below limit of detection) was “BLD”, the Activity [13] was 574 nmol and the Activity [14] was 0.1%. The Activity [15] was 0.34 pmol/s, the AUC (Plasma) was 5330 and the Activity [16] was 0.41%. It also gave an Activity [17] of 119 pmol/s, an IC50 [18] of 1300 µM and an Activity [19] of 80 nmol. For the same molecule, the Activity [20] was 3.79%, the clearance [21] was 93.9 mL/min/kg and the Activity [22] was 0.63%. The Activity [23] was 49 nmol, the Kp [24] was 0.24 and the Activity [25] was 92 nmol. It also gave an Activity [26] of 0.32 pmol/min/mg, an Activity [27] of under 0.06% and an Activity [28] of 0.52 pmol/s. The Activity [29] was 1001 nmol, the Activity [30] was under 0.2 pmol/s and the Activity [31] was 0.1%.
